Bioassay records deposited in PubChem BioAssay by several laboratories.
ALR H2O2 inh = inhibitors of human ALR sulfhydryl oxidase, primary screen, biochemical, H2O2 detection, HRP-luminol luminescence, single point | FAD-linked sulfhydryl oxidase ALR (Homo sapiens), P55789 | purified ALR, DTT oxidation | inhibition, % (test concentration not listed) | 3.8% of 290,000 active | AID 485317, 2010;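 active = mean replicate inhibition above about 79%, with every replicate also reaching it, limit read from the data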
Target sequence (P55789 whole entry, looked up): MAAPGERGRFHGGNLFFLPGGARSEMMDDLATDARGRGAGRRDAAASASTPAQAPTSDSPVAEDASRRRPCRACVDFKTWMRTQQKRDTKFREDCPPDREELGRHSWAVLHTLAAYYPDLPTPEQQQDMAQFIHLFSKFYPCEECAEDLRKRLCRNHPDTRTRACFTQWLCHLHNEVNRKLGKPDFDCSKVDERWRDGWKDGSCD
Rtt109 Vps75 = inhibitors of C. albicans Rtt109/Vps75 HAT, primary screen, biochemical, ThioGlo CoA-SH fluorescence, plate reader; purified Rtt109/Vps75, 4 h; inhibition, % at 34.9 µM; AID 540336, 2011; 0.16% of 330,000 active;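 active = inhibition of at least 50% in every replicate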
FAS-TE inh = FAS thioesterase domain inhibitors, primary screen, biochemical, fluorescence intensity, uHTS | Fatty acid synthase (Homo sapiens), P49327 | recombinant FAS-TE, OMFH fluorogenic substrate, fluorescence endpoint | inhibition, % at 15 µM | 0.67% of 360,000 active;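 active = compounds whose normalised, plate-corrected inhibition of enzyme fluorescence in the single-dose primary screen is 50% or more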;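 note: 0% = DMSO with enzyme and 100% = substrate without enzyme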
HDAC3 inhib = HDAC3 deacetylase inhibitors, primary screen, biochemical, fluorescence, cell-free homogeneous. Histone deacetylase 3 (Homo sapiens), O15379. recombinant HDAC3, fluorogenic peptide/trypsin coupled. inhibition, % at 8.3 µM. 0.15% of 320,000 active; in the data active = inhibition above about 26%, passing the limit was not always enough
UCH37 inh = inhibitors of human UCH37 deubiquitinase, primary screen, biochemical, Ub-AMC cleavage, fluorescence | 0.33% of 330,000 active | AID 588478, 2011 | purified proteasome/UCH37 | Ubiquitin carboxyl-terminal hydrolase isozyme L5 (Homo sapiens), Q9Y5K5 | inhibition, % (concentration not given with the values);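 active = mean inhibition over replicate wells above about 20%, limit read from the data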;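 note: 0% = compound-free wells with enzyme and 100% = wells lacking proteasome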
Target sequence (Q9Y5K5 whole entry, looked up): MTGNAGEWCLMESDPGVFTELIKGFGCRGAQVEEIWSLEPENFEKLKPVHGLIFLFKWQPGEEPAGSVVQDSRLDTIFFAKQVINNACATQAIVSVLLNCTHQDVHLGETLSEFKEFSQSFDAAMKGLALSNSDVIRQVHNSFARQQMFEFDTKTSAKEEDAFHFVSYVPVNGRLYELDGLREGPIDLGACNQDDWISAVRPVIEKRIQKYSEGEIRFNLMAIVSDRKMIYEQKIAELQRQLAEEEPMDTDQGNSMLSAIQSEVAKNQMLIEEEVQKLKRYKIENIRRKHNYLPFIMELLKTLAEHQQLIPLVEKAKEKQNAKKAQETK
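Assay system: Proteasome-bound UCH37. Buffer or medium: pH 7.4 Tris-HCl (50 mM) with ovalbumin, ATP-MgCl2, DTT. Incubation: 30 min preincubation with enzyme, 25 min cleavage at room temperature. Measured by: fluorescence, ex 355 nm, em 460 nm. Read-out basis: percent inhibition. Control set: wells without proteasome as full block, compound-free enzyme plus substrate as uninhibited.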
PfM18AAP inh = PfM18AAP inhibitors, malaria aminopeptidase, primary screen, biochemical, QFRET, recombinant enzyme. M18 aspartyl aminopeptidase (Plasmodium falciparum 3D7). H-Glu-NHMec fluorogenic cleavage. inhibition, % at 7.35 µM. 1.2% of 290,000 active. AID 1822, 2009;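 active = inhibition above the campaign mean inhibition over all tested compounds plus 3 SD, cut at about 28% in these data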;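 note: 0% = plate median of test compound wells and 100% = 2 mM ZnCl2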
Active calls of the source: *; . = no result shown. Only some compounds are listed: those with a hit (about 4.6% of all), similar ones and a draw of the others.

SMILES	ALR H2O2 inh	Rtt109 Vps75	FAS-TE inh	HDAC3 inhib	UCH37 inh	PfM18AAP inh
CC1CCCN(c2cc(N(C)CCO)c([N+](=O)[O-])c3nonc23)C1 (centres undefined)	50	12	6	12	22*	-5
S=c1[nH]ncn1N=Cc1cccc(Oc2ccccc2)c1	.	.	.	.	5	.
CC(C)(C)NC(=O)/C(=C/c1ccccc1F)NC(=O)c1ccc([N+](=O)[O-])cc1	-12	11	42	0	1	5
O=C(Nc1nc2ccccc2s1)c1ccc([N+](=O)[O-])o1	-5	3	30	-2	3	-5
Cc1ccccc1Oc1cc(-n2ncc(Cl)c(Cl)c2=O)ncn1	97*	-3	40	5	5	4
O=[N+]([O-])c1cccc(-c2cnc3ccccc3n2)c1	0	1	6	-3	3	-4
C=CCN1C(=O)/C(=C/c2ccccc2)SC1=Nc1nccs1	.	.	.	.	-8	.
O=C(O)c1ccc(N/N=C/c2cn(Cc3ccccc3F)c3ccccc23)cc1	98*	-2	20	1	.	15
CN=c1scc(-c2ccc([N+](=O)[O-])cc2)n1N=Cc1ccco1	.	.	.	.	6	.
Cc1cccc(-n2c(-c3ccoc3C)n[nH]c2=S)c1	91*	0	-9	5	3	28
CCCCOC(=O)c1cc(-c2ccc(C=Nn3cnnc3)o2)ccc1Cl	.	.	.	.	-91	.
Nc1c(S(=O)(=O)c2ccccc2)c2nc3ccccc3nc2n1C1CC1	99*	-1	-2	-26	-445	1
O=C(CCl)Nc1ccc(N2CCCCCC2)cc1	99*	6	7	2	4	7
COc1cccc(/C=C2\SC(=S)N(C(Cc3ccccc3)C(=O)O)C2=O)c1 (centres undefined)	68	1	19	6	8	6
COc1ccc(C(=O)O)cc1S(=O)(=O)Nc1ccc(N2CCCCC2)cc1	96*	6	-3	5	2	.
Cc1cc(C(=O)Nc2nnc(-c3ccccc3)s2)no1	93*	-5	-5	2	5	-6
CC(=O)N/C(=C\c1ccccc1)C(=O)Nc1ccc(O)cc1	99*	1	-5	6	0	8
O=C(NNc1cccc(Cl)n1)c1ccc(Cl)cc1Cl	-4	1	-4	0	5	23
N#C/C(N=Nc1ccccc1O)=N\Nc1ccccc1O	99*	7	28	-6	0	.
COc1ccc(-n2nnc3c(=O)n(CC(=O)Nc4ccc5c(c4)OCCO5)cnc32)cc1OC	-6	2	-27	4	-17	0
CCOc1ccc2nc(SCc3ccc(C(=O)OC)o3)[nH]c2c1	10	1	-6	7	2	-15
COc1ccc(C=NNC(=O)c2ccncc2)cc1Cn1nc([N+](=O)[O-])c(Br)c1C	.	.	.	.	1	.
N#Cc1ccc(NC(=O)CSc2nc3[nH]c(=O)cc(O)c3s2)cc1	99*	1	-4	5	5	.
Oc1cc(Nc2cccnc2)cc2cccnc12	90*	12	-6	9	0	.
Cc1cc(/C=C(/C#N)c2nc3ccccc3[nH]2)c(C)n1-c1cccc([N+](=O)[O-])c1	-1	0	20	12	6	0
SMILES	ALR H2O2 inh	Rtt109 Vps75	FAS-TE inh	HDAC3 inhib	UCH37 inh	PfM18AAP inh
Cc1ccc(NC(=O)CSCC(=O)Nc2ccc(N3CCOCC3)c(Cl)c2)cc1	98*	5	6	5	-2	-4
COc1ccccc1Nc1cc2cc(Br)ccc2c(=O)[nH]1	-19	-9	32	2	21*	.
CC(=NNC(=O)Cc1csc(N2CCOCC2)n1)c1ccccc1	.	.	.	.	4	.
O=C(NN=Cc1cnc(N2CCCCC2)s1)c1ccc(C(F)(F)F)cc1	.	.	.	.	-6	.
Nc1ccc(Cl)cc1/C(=N/O)c1ccccc1	97*	0	-5	11	.	-2
CC(=NNC(=O)COc1ccccc1-c1ccccc1)c1ccc(O)cc1O	.	.	.	.	-2	.
COc1ccc2cc1Oc1ccc(cc1)C[C@H]1c3c(cc(OC)c4c3Oc3c(ccc5c3[C@H](C2)N(C)CC5)O4)CCN1C	-3	-1	66*	13	.	.
CCNC(=O)NC(=O)CSc1nnc(-c2c[nH]c3ccccc23)o1	13	51*	-6	2	3	23
CC(C(=O)Nc1ccc(O)cc1)c1cccc(C(=O)c2ccccc2)c1 (centres undefined)	99*	10	1	6	0	2
Oc1ccc(-c2n[nH]c(C(F)(F)F)c2-c2ccccc2)c(O)c1	97*	21	14	4	1	6
Cc1oc(N=Cc2ccc(F)cc2)c(C#N)c1C	.	.	.	.	-1	.
O=C(CSC1=NS(=O)(=O)c2cc(F)ccc2N1)Nc1cccc(F)c1	97*	1	-5	0	6	.
COc1ccccc1C=NNC(=O)CNC(=O)c1ccccc1	.	.	.	.	2	.
COc1ccc(N=C2C(=O)Nc3ccccc32)cc1	86*	0	-5	5	2	5
COc1cccc(-c2nc(CS(=O)(=O)CC(=O)NCCCN3CC(C)CC(C)C3)c(C)o2)c1 (centres undefined)	90*	20	-5	9	3	5
CC(CC(=O)NC1CCCC1)=NNC(=O)Cc1csc(N)n1	.	.	.	.	4	.
CCN(CC)c1ccc(NC(=O)c2ccco2)cc1	3	4	-7	-5	3	-11
CC(C)(C)Cc1nnc(NC(=O)c2ccc3c(c2)OCO3)s1	-5	2	-7	-4	0	30*
CC(=NNc1nc(C)cc(=O)[nH]1)C1CC1	.	.	.	.	-1	.
CCCCCC(=O)N/N=C/c1cc(Br)c(O)c(OC)c1	99*	-7	-8	-5	.	1
C[n+]1cn(CC(O)COCc2ccccc2)c2ccccc21 (centres undefined)	-8	7	-9	-5	0	2
COc1cccc(C=NNC(=O)c2nnn(-c3nonc3N)c2CN(C)c2ccccc2)c1	.	.	.	.	3	.
COc1cc(OC)cc(OC)c1	.	.	-9	.	.	.
C=CCc1ccc(OCCOc2cccc(C=Nn3cnnc3)c2)c(OC)c1	.	.	.	.	6	.
O=C(CON=Cc1ccc(OC(F)F)cc1)NCc1ccc(F)cc1	.	.	.	.	0	.
SMILES	ALR H2O2 inh	Rtt109 Vps75	FAS-TE inh	HDAC3 inhib	UCH37 inh	PfM18AAP inh
O=C1NC2(CCCCC2)C(=O)N1N=Cc1ccc(O)cc1O	.	.	.	.	-2	.
COc1ccc(C(=O)NCC(=O)N/N=C/c2ccc(C)o2)cc1OC	-7	-9	-6	56*	.	4
COc1cc(O)c(C(=O)/C=C/c2ccccc2)c(OC)c1	7	-10	4	7	6	2
CCN(CC)c1ccc(NC(=O)C2CCCN(S(=O)(=O)c3cnc[nH]3)C2)c(C)c1 (centres undefined)	101*	-7	-8	10	3	16
CSc1ccc2[nH]c(=O)cc(C)c2c1	100*	-8	-6	-10	-145	-10
COc1ccc(Nc2c(-c3ccc(OC)cc3)nc3cnccn23)cc1	98*	-4	1	10	-48	1
